Data set [1] is described as follows: MRT (0 to infinity) in Sprague-Dawley rat plasma at 1 mg/kg, iv measured after 24 hrs by UPLC analysis. Format: ADME, organism-based. An outline of the steps:
(§1)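 Rat plasma sampled from 2 min to 24 h after a single i.v. (1 mg/kg) or p.o. (10 mg/kg) dose. Parameters were derived from the concentration-time profiles. The bioanalytical method was validated to FDA guidelines for selectivity, linearity, LLOQ, accuracy, precision, recovery, matrix effect and stability.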

Data set [2] concerns MDA-MB-231. The data set is described as follows: Effect on total STAT3 level in human MDA-MB-231 cells at 2.5 to 5 uM after 12 hrs by immunoblot analysis. Format: ADME, cell-based. Conditions: mda-mb-231, 12 h. An outline of the steps: (§2)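 MDA-MB-231 cells at 60–80% confluence were treated 12 h with 10% FBS at 2.5-10 µM or 2.5-5 µM, against a DMSO control. Whole-cell lysates were immunoblotted, with bands quantified as percent of control.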
(In general: A western blot detects proteins with antibodies after separation by electrophoresis.)

The test system of data set [3] is MDA-MB-231. Nature of the data set: Induction of apoptosis in human MDA-MB-231 cells assessed as increase in cleaved caspase level at 2.5 to 5 uM after 12 hrs by immunoblot analysis. Format: functional, cell-based. An outline of the steps: as §2
The test system of data set [4] is MDA-MB-231. The data set is described as follows: Induction of SHP-1 expression in human MDA-MB-231 cells at 2.5 to 10 uM after 12 hrs by immunoblot analysis. Format: functional, cell-based. An outline of the steps: as §2
The subject of data set [5] is Mus musculus. Nature of the data set: Toxicity in BALB/c nude mouse xenografted with human MDA-MB-231 cells assessed as lung damage at 2.5 to 10 mg/kg, po qd administered for 32 days by H&E staining based light microscopy. Conditions: in vivo, 768 h. Format: organism-based. An outline of the steps: (§3)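 6-week-old female athymic SPF BALB/c nude mice received 5 x 10^6 MDA-MB-231 cells s.c. in the flank. Oral treatment began once tumors reached about 100 mm3, with 8 mice per group and a saline vehicle control. […] Treatment lasted 32 days. Heart, liver, spleen, lung and kidney were fixed 48 h in 10% neutral-buffered formaldehyde, paraffin-embedded, cut at 5 µm, H&E-stained and examined by light microscopy.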
In general terms: In xenograft studies the graft and the host belong to different species.

Data set [6] has as its target T1, Signal transducer and activator of transcription 5A (Homo sapiens) (UniProt P42229).
T1 sequence (whole entry): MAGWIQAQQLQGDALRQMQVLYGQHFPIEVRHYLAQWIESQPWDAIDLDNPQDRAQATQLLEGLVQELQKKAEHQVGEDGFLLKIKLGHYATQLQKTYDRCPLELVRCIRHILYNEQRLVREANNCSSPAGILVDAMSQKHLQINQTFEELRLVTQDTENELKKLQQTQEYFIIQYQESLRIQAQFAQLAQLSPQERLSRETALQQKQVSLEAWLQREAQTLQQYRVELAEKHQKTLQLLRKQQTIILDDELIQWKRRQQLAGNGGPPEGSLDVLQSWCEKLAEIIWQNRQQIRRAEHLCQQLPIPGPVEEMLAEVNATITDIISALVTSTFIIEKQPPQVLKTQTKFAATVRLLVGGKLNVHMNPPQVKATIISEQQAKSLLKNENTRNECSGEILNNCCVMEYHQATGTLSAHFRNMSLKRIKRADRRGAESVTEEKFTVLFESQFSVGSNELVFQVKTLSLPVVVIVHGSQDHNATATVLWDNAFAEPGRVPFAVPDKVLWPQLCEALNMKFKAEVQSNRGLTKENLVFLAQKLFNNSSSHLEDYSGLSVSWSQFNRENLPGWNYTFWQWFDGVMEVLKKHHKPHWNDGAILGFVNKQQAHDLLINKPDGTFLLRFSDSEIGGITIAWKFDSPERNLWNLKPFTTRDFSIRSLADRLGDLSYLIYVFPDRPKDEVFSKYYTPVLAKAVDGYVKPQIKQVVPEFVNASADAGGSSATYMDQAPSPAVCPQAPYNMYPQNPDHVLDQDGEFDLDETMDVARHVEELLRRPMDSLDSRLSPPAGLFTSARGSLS
The data set is described as follows: Inhibition of STAT5 dimerization in human MDA-MB-231 cells assessed as inhibition of STAT5-STAT5 DNA binding activity at 5 uM after 24 hrs by EMSA. Format: cell-based. An outline of the steps: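 MDA-MB-231 cells were treated at 5 µM for 0-24 h before nuclear extract preparation. Extracts were incubated with biotin-labeled probe for 30 min at room temperature, then analysed by EMSA.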
For orientation: In EMSA bound probe runs differently from free probe, usually more slowly.

A short description of data set [7]: AUC (0 to t) in Sprague-Dawley rat plasma at 10 mg/kg, po measured after 24 hrs by UPLC analysis. Format: ADME, organism-based. Further details: time < 24 hr, dose 10 mg/kg, route oral. An outline of the steps: as §1
Data set [8] concerns MDA-MB-231. The data set is described as follows: Anticancer activity against human MDA-MB-231 cells xenografted in BALB/c nude mouse assessed as reduction in tumor volume at 10 mg/kg, po qd administered for 32 days. Format: functional. Further details: scale not given: the % may be the effect or the level left. An outline of the steps: (§4)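 Female athymic BALB/c nude mice, 6 weeks old, bearing s.c. flank MDA-MB-231 xenografts (5 x 10^6 cells). Dosing began at about 100 mm3 tumor volume; 8 mice per group, one tumor each. Drug was given orally in saline, with a saline vehicle control, for 32 days. Caliper L and W measured every other day; volume = 0.5236×L×W².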

Data set [9] is described as follows: AUC (0 to infinity) in Sprague-Dawley rat plasma at 10 mg/kg, po measured after 24 hrs by UPLC analysis. Type of data set: ADME, organism-based. Details: dose 10 mg/kg, route oral, time infinity. An outline of the steps:
as §1

The nature of data set [10]: MRT (0 to t) in Sprague-Dawley rat plasma at 1 mg/kg, iv measured after 24 hrs by UPLC analysis. Format: ADME, organism-based. An outline of the steps:
as §1

A short description of data set [11]: MRT (0 to t) in Sprague-Dawley rat plasma at 10 mg/kg, po measured after 24 hrs by UPLC analysis. Format: ADME, organism-based. An outline of the steps: as §1
Data set [12] has as its system Mus musculus. Nature of the data set: Toxicity in BALB/c nude mouse xenografted with human MDA-MB-231 cells assessed as spleen damage at 2.5 to 10 mg/kg, po qd administered for 32 days by H&E staining based light microscopy. Type of data set: organism-based. The note with it: in vivo, 768 h. An outline of the steps:
as §3

For data set [13], the target named is Epidermal growth factor receptor (Homo sapiens) (UniProt P00533). Nature of the data set: Inhibition of EGFR in human UW426 cells assessed as reduction in p-ERK1/2 (T202/Y204) level at 1 to 2.5 uM after 24 hrs by immunoblot analysis. Format: cell-based. An outline of the steps: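 UW426 cells at 60–80% confluence were treated 24 h at 1-2.5 µM with 10% FBS, against a DMSO control, then immunoblotted.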
Sequence of Epidermal growth factor receptor (Homo sapiens) (P00533 whole entry): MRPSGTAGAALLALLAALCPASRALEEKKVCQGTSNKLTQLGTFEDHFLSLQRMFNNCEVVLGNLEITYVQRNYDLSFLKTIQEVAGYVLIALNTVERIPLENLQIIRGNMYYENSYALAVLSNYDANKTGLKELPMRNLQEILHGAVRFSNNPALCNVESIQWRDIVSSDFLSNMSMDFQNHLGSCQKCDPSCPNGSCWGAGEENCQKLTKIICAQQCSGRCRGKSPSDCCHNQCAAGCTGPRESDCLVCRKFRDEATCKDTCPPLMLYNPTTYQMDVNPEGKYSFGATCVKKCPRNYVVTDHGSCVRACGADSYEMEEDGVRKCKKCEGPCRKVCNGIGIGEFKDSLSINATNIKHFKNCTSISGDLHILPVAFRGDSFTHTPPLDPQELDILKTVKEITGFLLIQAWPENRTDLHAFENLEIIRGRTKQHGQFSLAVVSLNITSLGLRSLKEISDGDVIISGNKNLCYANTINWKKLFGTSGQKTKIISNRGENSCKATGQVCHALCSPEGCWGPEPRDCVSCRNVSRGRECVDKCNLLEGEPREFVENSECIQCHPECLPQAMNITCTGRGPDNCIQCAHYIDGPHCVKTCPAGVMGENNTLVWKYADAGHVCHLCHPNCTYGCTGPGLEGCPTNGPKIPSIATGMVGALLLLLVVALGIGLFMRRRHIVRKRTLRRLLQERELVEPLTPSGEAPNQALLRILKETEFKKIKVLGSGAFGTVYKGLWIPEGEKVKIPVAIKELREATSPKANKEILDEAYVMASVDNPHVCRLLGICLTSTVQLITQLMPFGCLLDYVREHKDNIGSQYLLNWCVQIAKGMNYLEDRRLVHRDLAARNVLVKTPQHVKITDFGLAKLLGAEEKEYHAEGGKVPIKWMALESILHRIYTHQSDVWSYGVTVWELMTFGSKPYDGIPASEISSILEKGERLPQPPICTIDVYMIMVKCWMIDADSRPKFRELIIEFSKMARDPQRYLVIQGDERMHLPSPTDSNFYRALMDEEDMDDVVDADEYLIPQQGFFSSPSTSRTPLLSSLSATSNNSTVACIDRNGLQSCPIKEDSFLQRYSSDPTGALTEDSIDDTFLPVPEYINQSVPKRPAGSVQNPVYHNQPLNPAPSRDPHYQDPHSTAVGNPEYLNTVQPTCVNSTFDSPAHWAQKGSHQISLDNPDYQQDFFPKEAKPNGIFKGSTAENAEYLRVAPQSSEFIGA

Data set [14] concerns Mus musculus. Nature of the data set: In vivo inhibition of STAT3 in po dosed BALB/c nude mouse xenografted with human MDA-MB-231 assessed as reduction in p-STAT3(Y705) level administered as qd for 32 days by Western blot analysis. Type of data set: functional, organism-based. An outline of the steps: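 Whole-cell lysates from MDA-MB-231 xenograft tumors of mice dosed orally at 2.5, 5 or 10 mg/kg were immunoblotted for P-STAT3(Y705), T-STAT3 and GAPDH.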

Data set [15] concerns Mus musculus. The data set is described as follows: Toxicity in BALB/c nude mouse xenografted with human MDA-MB-231 cells assessed as liver damage at 2.5 to 10 mg/kg, po qd administered for 32 days by H&E staining based light microscopy. The note with it: in vivo, 768 h. Format: organism-based. An outline of the steps: as §3
The nature of data set [16]: Terminal half life in Sprague-Dawley rat plasma at 10 mg/kg, po measured after 24 hrs by UPLC analysis. Format: ADME, organism-based. The note with it: read-out: beta t1/2 (converted). An outline of the steps: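 Rats dosed i.v. or p.o. Plasma concentrations followed from 2 min to 24 h after dosing. The bioanalytical method was validated to FDA guidelines for selectivity, linearity, LLOQ, accuracy, precision, recovery, matrix effect and stability.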

The subject of data set [17] is MDA-MB-231. Nature of the data set: Anticancer activity against human MDA-MB-231 cells xenografted in BALB/c nude mouse assessed as reduction in tumor volume at 2.5 mg/kg, po qd administered for 32 days. Format: functional. Details: scale not given: the % may be the effect or the level left. An outline of the steps: as §4

The source made the active and inactive calls. No cut-off for these calls is given here.

Broadly, the MRT inf is a mean duration of stay, worked out from the concentration-time curve. As a reminder, the AUC(0-t) is exposure summed from dosing to a finite time, without extrapolation to infinity. The AUC(0-inf) is total exposure, with the tail of the curve extrapolated. The MRT last is a mean duration of stay, worked out from the concentration-time curve. Turning to `NS(=O)(=O)c1cccc2c1C(=O)C=C(Nc1ccccc1N1CCNCC1)C2=O`, the MRT inf in [1] worked out at 0.71 h. In addition, the Activity result is reported as “Non-Toxic” with MDA-MB-231 [2]; “Non-Toxic” with Mus musculus [5]; 70% with MDA-MB-231 [8]; “Non-Toxic” with Mus musculus [12]; “Non-Toxic” with Mus musculus [15]; 53% with MDA-MB-231 [17]. The result in the data set on MDA-MB-231 [3] and in the data set on MDA-MB-231 [4] was Active. Moreover, the inhibition result in data set [6] and in [13] was “inactive” throughout. The AUC(0-t) at 24 h in data set [7] worked out at 850 ng·h/mL. In data set [9], this compound came in with an AUC(0-inf) of 889 ng·h/mL. Besides, the MRT last at 24 h in [10] was found to be 0.55 h; in data set [11], 1.87 h. In the data set with Mus musculus [14], the inhibition result was “Dose-dependent effect”. The half-life in [16] was 1.98 h.

These data come from ChEMBL document CHEMBL4007452, “Discovery of an Orally Selective Inhibitor of Signal Transducer and Activator of Transcription 3 Using Advanced Multiple Ligand Simultaneous Docking” (J Med Chem, 2017).
